Source: ChEMBL document CHEMBL1125303, “Truncated, branched, and/or cyclic analogues of neuropeptide Y: importance of the pancreatic peptide fold in the design of specific Y2 receptor ligands” (J Med Chem, 1992)
Positions of bridges follow the written chain, without caps; N, C: chain ends. Non-standard residues stand in square brackets, D forms with d. Residues, ends and D or L forms follow the SMILES beside them. Orn = NCCC[C@H](N)C(=O)O; Dap = NC[C@H](N)C(=O)O

Legend:
[1] = target: T1, Neuropeptide Y receptor type 2 (Homo sapiens, UniProt P49146); assay: Displacement of l25I-PYY from Neuropeptide Y receptor type 2 of human neuroblastoma SK-N-BE cells; format: cell-based
T1 sequence (P49146 whole entry): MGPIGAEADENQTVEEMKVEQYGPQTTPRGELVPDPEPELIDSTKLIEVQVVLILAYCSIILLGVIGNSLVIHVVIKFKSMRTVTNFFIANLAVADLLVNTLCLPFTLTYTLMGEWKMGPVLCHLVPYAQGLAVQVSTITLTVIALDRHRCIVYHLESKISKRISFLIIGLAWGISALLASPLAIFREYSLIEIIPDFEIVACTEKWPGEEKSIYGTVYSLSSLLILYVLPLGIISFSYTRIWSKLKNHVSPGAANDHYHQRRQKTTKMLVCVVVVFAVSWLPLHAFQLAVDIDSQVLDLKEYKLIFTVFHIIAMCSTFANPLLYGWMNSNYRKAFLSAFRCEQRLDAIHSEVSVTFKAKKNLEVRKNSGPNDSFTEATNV
Outline: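 Intact SK-N-BE(2) cells (Y2) were grown in DME:F12 with 10% FCS, then plated at 10⁶ cells/well on poly(Lys-Ala)-coated wells and used after 1 day. Cells were washed cold, lysed and gamma-counted. Triplicates; Kd fitted with LIGAND.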

[2] = target: T2, Neuropeptide Y receptor type 1 (Homo sapiens, UniProt P25929); assay: Displacement of l25I-PYY from Neuropeptide Y receptor type 1 of human neuroblastoma SK-N-MC cells; format: cell-based
T2 sequence (P25929 whole entry): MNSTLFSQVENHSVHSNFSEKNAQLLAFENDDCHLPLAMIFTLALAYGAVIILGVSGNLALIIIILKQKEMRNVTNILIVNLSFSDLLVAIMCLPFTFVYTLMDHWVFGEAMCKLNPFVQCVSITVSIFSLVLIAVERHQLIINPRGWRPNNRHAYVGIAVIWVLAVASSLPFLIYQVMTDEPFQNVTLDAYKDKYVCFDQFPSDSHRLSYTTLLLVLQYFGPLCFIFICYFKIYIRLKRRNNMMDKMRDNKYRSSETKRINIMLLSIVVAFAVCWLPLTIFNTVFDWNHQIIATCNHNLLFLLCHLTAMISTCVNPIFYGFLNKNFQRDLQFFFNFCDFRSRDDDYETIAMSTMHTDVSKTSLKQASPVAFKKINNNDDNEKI
Outline: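 Intact SK-N-MC cells (Y1) were grown in MEM with 10% FCS, then plated at 10⁶ cells/well on poly(Lys-Ala)-coated wells and used after 2 days. Cells were washed cold, lysed and gamma-counted. Triplicates; Kd fitted with LIGAND.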

Row | SMILES | Kd ([1]; sk-n-be) | Kd ([2]; sk-n-mc) | Kd [1] | Kd [2]
1 | CC[C@H](C)[C@H](NC(=O)[C@H](CC(C)C)NC(=O)[C@H](CC(N)=O)NC(=O)[C@@H](NC(=O)[C@H]1CNC(=O)CC[C@H](NC(=O)[C@@H](N)Cc2ccc(O)cc2)C(=O)N[C@@H](CO)C(=O)N[C@@H](CCCCN)C(=O)N2CCC[C@H]2C(=O)N[C@H](C)C(=O)N[C@@H](CC(C)C)C(=O)N[C@@H](CCCNC(=N)N)C(=O)N[C@@H](Cc2cnc[nH]2)C(=O)N1)[C@@H](C)CC)C(=O)N[C@H](C(=O)N[C@@H](CCCNC(=N)N)C(=O)N[C@@H](CCC(N)=O)C(=O)N[C@@H](CCCNC(=N)N)C(=O)N[C@@H](Cc1ccc(O)cc1)C(N)=O)[C@@H](C)O | 3.6 nM | > 1000 nM | – | –
2 | CC[C@H](C)[C@@H]1NC(=O)[C@H](Cc2ccc(O)cc2)NC(=O)[C@@H](C)NC(=O)[C@@H]2CCCN2C(=O)[C@@H](N)CCC(=O)NC[C@H](C(=O)N[C@H](C(=O)N[C@H](C(=O)N[C@@H](CCCNC(=N)N)C(=O)N[C@@H](CCC(N)=O)C(=O)N[C@@H](CCCNC(=N)N)C(=O)N[C@@H](Cc2ccc(O)cc2)C(N)=O)[C@@H](C)O)[C@@H](C)CC)NC(=O)[C@H](CC(N)=O)NC1=O | – | – | > 1000 nM | > 1000 nM
3 | CC[C@H](C)[C@@H]1NC(=O)[C@H](Cc2ccc(O)cc2)NC(=O)[C@H](Cc2c[nH]cn2)NC(=O)[C@H](CCCNC(=N)N)NC(=O)[C@H](CC(C)C)NC(=O)[C@@H](C)NC(=O)[C@@H]2CCCN2C(=O)[C@H](CCCCN)NC(=O)[C@H](CO)NC(=O)[C@@H](NC(=O)[C@@H](N)Cc2ccc(O)cc2)CCC(=O)NC[C@H](C(=O)N[C@H](C(=O)N[C@H](C(=O)N[C@@H](CCCNC(=N)N)C(=O)N[C@@H](CCC(N)=O)C(=O)N[C@@H](CCCNC(=N)N)C(=O)N[C@@H](Cc2ccc(O)cc2)C(N)=O)[C@@H](C)O)[C@@H](C)CC)NC(=O)[C@H](CC(N)=O)NC1=O | – | > 1000 nM | – | –
4 | CC[C@H](C)[C@H](NC(=O)[C@H](Cc1ccc(O)cc1)NC(=O)[C@H](Cc1cnc[nH]1)NC(=O)[C@H](CCCNC(=N)N)NC(=O)[C@H](CC(C)C)NC(=O)[C@H](C)NC(=O)[C@H](CO)NC(=O)[C@H](Cc1ccc(O)cc1)NC(=O)[C@H](Cc1ccc(O)cc1)NC(=O)[C@H](CCCNC(=N)N)NC(=O)[C@H](C)N)C(=O)N[C@@H](CC(N)=O)C(=O)N[C@H]1CCCNC(=O)CC[C@@H](C(=O)N[C@@H](CCCNC(=N)N)C(=O)N[C@@H](Cc2ccc(O)cc2)C(N)=O)NC(=O)[C@H](CCCNC(=N)N)NC(=O)[C@H]([C@@H](C)O)NC(=O)[C@H]([C@@H](C)CC)NC1=O (H-ARYYSALRHYIN[Orn]ITRERY-NH2; lactam 13-17) | 950 nM | > 1000 nM | – | –

Other lines, results leading:

Row | Kd ([1]; sk-n-be) | Kd ([2]; sk-n-mc) | Kd [1] | Kd [2] | SMILES
5 | 590 nM | > 1000 nM | – | – | CC[C@H](C)[C@H](NC(=O)[C@H](Cc1ccc(O)cc1)NC(=O)[C@H](Cc1cnc[nH]1)NC(=O)[C@H](CCCNC(=N)N)NC(=O)[C@H](CC(C)C)NC(=O)[C@H](C)NC(=O)[C@H](CO)NC(=O)[C@H](Cc1ccc(O)cc1)NC(=O)[C@H](Cc1ccc(O)cc1)NC(=O)[C@H](CCCNC(=N)N)NC(=O)[C@H](C)N)C(=O)N[C@@H](CC(N)=O)C(=O)N[C@H]1CNC(=O)CC[C@@H](C(=O)N[C@@H](CCCNC(=N)N)C(=O)N[C@@H](Cc2ccc(O)cc2)C(N)=O)NC(=O)[C@H](CCCNC(=N)N)NC(=O)[C@H]([C@@H](C)O)NC(=O)[C@H]([C@@H](C)CC)NC1=O (H-ARYYSALRHYIN[Dap]ITRERY-NH2; lactam 13-17)
6 | 120 nM | – | – | – | CC[C@H](C)[C@H](NC(=O)[C@H](Cc1ccc(O)cc1)NC(=O)[C@@H](C)NC(=O)[C@@H]1CCCN1C(=O)[C@@H](N)Cc1ccc(O)cc1)C(=O)N[C@@H](CC(N)=O)C(=O)N[C@@H](CC(C)C)C(=O)N[C@H](C(=O)N[C@H](C(=O)N[C@@H](CCCN=C(N)N)C(=O)N[C@@H](CCC(N)=O)C(=O)N[C@@H](CCCN=C(N)N)C(=O)N[C@@H](Cc1ccc(O)cc1)C(N)=O)[C@@H](C)O)[C@@H](C)CC
7 | – | – | – | > 1000 nM | CC[C@H](C)[C@H](NC(=O)[C@H](Cc1ccc(O)cc1)NC(=O)[C@H](Cc1c[nH]cn1)NC(=O)[C@H](CCCNC(=N)N)NC(=O)[C@H](CC(C)C)NC(=O)[C@H](C)NC(=O)[C@H](CO)NC(=O)[C@H](Cc1ccc(O)cc1)NC(=O)[C@H](Cc1ccc(O)cc1)NC(=O)[C@H](CCCNC(=N)N)NC(=O)[C@H](C)N)C(=O)N[C@@H](CC(N)=O)C(=O)N[C@@H](CC(C)C)C(=O)N[C@H](C(=O)N[C@H](C(=O)N[C@H]1CCCCNC(=O)CC[C@@H](C(N)=O)NC(=O)[C@H](CCCNC(=N)N)NC(=O)[C@H](CCC(N)=O)NC1=O)[C@@H](C)O)[C@@H](C)CC (H-ARYYSALRHYINLITKQRE-NH2; lactam 16-19)
8 | 360 nM | > 1000 nM | – | – | CC[C@H](C)[C@H](NC(=O)[C@H](Cc1ccc(O)cc1)NC(=O)[C@H](Cc1c[nH]cn1)NC(=O)[C@H](CCCN=C(N)N)NC(=O)[C@H](CC(C)C)NC(=O)[C@H](C)NC(=O)[C@H](CO)NC(=O)[C@H](Cc1ccc(O)cc1)NC(=O)[C@H](Cc1ccc(O)cc1)NC(=O)[C@H](CCCN=C(N)N)NC(=O)[C@H](C)N)C(=O)N[C@@H](CC(N)=O)C(=O)N[C@H]1CCCCNC(=O)CC[C@@H](C(=O)N[C@@H](CCCN=C(N)N)C(=O)N[C@@H](Cc2ccc(O)cc2)C(N)=O)NC(=O)[C@H](CCCN=C(N)N)NC(=O)[C@H]([C@@H](C)O)NC(=O)[C@H]([C@@H](C)CC)NC1=O (H-ARYYSALRHYINKITRERY-NH2; lactam 13-17)
